Experimental findings from ChEMBL document CHEMBL1153591, “Exploring bis-(indolyl)methane moiety as an alternative and innovative CAP group in the design of histone deacetylase (HDAC) inhibitors” (Bioorg Med Chem Lett, 2009) are described below.

One assay concerns HCT-116. Nature of the assay: Cytotoxicity against human HCT116 cells after 24 hrs by sulforhodamine B assay. The note with it: HCT-116, 24 h. It counts as functional, cell-based.
For the next assay, the system named is NCI-H460. Nature of the assay: Cytotoxicity against human H460 cells after 24 hrs by sulforhodamine B assay. It counts as functional, cell-based. The settings on record: NCI-H460, 24 h. A general note: Sulforhodamine B stains cellular protein and so reports cell mass.
The target of another assay is Histone deacetylase 9 (Homo sapiens, UniProt Q9UKV0). Nature of the assay: Inhibition of human HDAC9 by fluorimetry. In outline:
(§1)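 Each purified single HDAC isoform incubated with fluorogenic substrate, a p53 fragment (residues […], Arg-His-Lys-Lys(Ac)) carrying an ε-acetylated lysine; deacetylation releases fluorophore, read by fluorimeter. Compounds tested as 10 doses, 1:3 serial dilution starting from 50 µM solution. IC50 from dose-response inhibition curves; trichostatin A as reference compound.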

The next assay has as its target Histone deacetylase 2 (Homo sapiens, UniProt Q92769). Nature of the assay: Inhibition of human HDAC2 by fluorimetry. In outline:
as §1

The target in assay [1] is T1, Polyamine deacetylase HDAC10 (Homo sapiens, UniProt Q969S8).
T1 sequence (Q969S8 whole entry): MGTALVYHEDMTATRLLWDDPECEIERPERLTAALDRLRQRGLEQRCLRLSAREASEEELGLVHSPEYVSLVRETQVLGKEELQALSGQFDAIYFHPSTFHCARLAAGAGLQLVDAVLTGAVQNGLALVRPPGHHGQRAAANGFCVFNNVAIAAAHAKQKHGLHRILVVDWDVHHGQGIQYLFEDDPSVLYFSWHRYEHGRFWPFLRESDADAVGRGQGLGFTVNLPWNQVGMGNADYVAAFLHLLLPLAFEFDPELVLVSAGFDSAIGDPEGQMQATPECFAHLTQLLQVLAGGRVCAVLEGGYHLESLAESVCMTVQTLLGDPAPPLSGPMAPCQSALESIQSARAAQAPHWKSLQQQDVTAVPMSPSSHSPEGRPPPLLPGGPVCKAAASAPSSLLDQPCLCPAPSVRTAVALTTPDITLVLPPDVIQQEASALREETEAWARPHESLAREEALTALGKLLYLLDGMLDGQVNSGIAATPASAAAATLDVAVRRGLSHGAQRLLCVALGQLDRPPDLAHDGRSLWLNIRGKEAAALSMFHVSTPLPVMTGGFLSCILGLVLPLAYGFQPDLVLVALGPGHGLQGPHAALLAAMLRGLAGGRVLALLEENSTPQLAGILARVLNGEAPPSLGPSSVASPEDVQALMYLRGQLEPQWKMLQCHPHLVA
Nature of the assay: Inhibition of human HDAC10 by fluorimetry. In outline:
as §1

The target of another assay is Histone deacetylase 5 (Homo sapiens, UniProt Q9UQL6). Nature of the assay: Inhibition of human HDAC5 by fluorimetry. In outline:
as §1

A further assay deals with Histone deacetylase 1 (Homo sapiens, UniProt Q13547). Nature of the assay: Inhibition of human HDAC1 by fluorimetry. In outline:
as §1

The target in another assay is Histone deacetylase 4 (Homo sapiens, UniProt P56524). Nature of the assay: Inhibition of human HDAC4 by fluorimetry. In outline:
as §1

The next assay addresses T2, Histone deacetylase 8 (Homo sapiens, UniProt Q9BY41).
T2 sequence (Q9BY41 whole entry): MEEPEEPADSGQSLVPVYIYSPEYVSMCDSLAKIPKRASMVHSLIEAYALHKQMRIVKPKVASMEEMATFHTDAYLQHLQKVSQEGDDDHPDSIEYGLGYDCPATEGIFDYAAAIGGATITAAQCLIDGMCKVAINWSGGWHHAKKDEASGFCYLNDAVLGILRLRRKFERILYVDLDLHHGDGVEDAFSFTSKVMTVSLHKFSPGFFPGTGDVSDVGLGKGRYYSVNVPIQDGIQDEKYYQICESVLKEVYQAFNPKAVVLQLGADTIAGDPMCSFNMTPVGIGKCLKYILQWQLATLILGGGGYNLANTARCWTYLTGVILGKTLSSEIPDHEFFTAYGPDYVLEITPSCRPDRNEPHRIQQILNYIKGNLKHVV
Nature of the assay: Inhibition of human HDAC8 by fluorimetry. In outline: as §1

The target in the next assay is Histone deacetylase 3 (Homo sapiens, UniProt O15379). Nature of the assay: Inhibition of human HDAC3 by fluorimetry. In a few lines:
as §1

The target in a further assay is T3, Histone deacetylase 11 (Homo sapiens, UniProt Q96DB2).
T3 sequence (Q96DB2 whole entry): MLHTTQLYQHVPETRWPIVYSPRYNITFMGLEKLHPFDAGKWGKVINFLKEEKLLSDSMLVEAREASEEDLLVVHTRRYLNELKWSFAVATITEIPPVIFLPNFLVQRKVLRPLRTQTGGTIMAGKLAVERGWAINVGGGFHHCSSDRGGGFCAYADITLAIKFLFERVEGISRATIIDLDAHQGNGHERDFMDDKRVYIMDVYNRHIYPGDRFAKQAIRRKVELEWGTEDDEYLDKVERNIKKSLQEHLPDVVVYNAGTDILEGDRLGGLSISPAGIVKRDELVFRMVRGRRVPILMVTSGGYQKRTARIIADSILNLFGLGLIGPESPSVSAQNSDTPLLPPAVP
Nature of the assay: Inhibition of human HDAC11 by fluorimetry. In a few lines:
as §1

For assay [2], the target named is T4, Protein deacetylase HDAC6 (Homo sapiens, UniProt Q9UBN7).
T4 sequence (Q9UBN7 whole entry): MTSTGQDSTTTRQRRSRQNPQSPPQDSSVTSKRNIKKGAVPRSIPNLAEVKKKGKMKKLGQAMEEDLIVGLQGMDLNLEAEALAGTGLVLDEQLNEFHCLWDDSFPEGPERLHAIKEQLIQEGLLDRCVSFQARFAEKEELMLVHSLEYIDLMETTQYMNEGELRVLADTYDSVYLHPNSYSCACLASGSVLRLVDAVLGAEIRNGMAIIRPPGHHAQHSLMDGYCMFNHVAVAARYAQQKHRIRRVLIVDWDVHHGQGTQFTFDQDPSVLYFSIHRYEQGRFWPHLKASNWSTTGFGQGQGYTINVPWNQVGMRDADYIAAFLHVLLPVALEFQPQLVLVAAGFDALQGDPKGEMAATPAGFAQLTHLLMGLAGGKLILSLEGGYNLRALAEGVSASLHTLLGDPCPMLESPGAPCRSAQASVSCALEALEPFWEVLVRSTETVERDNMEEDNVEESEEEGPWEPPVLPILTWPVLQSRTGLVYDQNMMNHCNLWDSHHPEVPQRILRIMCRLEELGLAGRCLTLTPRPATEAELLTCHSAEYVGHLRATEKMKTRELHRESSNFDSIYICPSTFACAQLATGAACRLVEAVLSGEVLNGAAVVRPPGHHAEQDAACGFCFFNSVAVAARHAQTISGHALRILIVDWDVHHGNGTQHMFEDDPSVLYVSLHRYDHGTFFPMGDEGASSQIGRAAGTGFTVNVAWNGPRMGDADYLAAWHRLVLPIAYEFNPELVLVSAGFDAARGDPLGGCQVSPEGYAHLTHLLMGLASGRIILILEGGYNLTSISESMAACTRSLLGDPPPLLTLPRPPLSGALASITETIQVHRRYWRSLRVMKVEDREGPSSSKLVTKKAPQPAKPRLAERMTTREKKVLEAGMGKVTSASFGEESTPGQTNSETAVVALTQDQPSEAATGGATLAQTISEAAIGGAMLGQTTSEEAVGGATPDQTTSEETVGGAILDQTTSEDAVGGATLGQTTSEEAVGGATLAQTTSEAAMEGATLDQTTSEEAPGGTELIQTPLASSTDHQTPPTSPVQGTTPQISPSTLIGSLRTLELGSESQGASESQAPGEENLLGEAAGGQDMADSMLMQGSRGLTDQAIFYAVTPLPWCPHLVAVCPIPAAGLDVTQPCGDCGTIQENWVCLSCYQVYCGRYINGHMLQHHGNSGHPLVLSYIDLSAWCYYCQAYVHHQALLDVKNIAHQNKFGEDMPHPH
Nature of the assay: Inhibition of human HDAC6 by fluorimetry. In outline:
as §1

Sequence of Histone deacetylase 4 (P56524 whole entry): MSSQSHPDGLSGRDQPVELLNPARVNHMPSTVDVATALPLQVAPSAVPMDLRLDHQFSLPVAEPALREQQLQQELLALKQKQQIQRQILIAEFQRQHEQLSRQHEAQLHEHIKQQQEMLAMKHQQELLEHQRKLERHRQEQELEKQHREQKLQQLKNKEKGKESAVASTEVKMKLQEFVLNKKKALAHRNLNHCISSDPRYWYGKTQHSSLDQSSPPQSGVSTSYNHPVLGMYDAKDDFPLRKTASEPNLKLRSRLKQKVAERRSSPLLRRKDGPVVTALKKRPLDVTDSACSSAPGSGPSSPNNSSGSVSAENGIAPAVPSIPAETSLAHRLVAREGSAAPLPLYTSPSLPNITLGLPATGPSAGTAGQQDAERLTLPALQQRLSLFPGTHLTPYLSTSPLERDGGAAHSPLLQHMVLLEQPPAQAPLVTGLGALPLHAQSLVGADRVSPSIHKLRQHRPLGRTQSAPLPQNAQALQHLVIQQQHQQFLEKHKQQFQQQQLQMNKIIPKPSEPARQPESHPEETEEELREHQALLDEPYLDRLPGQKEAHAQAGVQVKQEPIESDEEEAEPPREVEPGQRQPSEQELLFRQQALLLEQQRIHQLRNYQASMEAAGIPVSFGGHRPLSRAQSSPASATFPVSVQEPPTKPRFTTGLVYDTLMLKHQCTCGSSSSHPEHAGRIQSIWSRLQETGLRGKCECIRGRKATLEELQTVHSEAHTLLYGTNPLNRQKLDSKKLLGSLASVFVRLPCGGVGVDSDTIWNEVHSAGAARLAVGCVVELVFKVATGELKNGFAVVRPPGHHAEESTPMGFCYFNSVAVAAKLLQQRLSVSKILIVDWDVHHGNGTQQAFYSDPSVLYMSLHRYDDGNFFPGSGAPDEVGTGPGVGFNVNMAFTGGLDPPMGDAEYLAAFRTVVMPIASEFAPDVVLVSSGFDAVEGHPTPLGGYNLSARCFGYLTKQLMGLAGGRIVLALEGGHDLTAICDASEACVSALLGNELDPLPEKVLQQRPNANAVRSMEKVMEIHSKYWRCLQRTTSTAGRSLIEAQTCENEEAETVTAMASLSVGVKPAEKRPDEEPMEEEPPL
Sequence of Histone deacetylase 9 (Q9UKV0 whole entry, the tested form may be a part, canonical isoform): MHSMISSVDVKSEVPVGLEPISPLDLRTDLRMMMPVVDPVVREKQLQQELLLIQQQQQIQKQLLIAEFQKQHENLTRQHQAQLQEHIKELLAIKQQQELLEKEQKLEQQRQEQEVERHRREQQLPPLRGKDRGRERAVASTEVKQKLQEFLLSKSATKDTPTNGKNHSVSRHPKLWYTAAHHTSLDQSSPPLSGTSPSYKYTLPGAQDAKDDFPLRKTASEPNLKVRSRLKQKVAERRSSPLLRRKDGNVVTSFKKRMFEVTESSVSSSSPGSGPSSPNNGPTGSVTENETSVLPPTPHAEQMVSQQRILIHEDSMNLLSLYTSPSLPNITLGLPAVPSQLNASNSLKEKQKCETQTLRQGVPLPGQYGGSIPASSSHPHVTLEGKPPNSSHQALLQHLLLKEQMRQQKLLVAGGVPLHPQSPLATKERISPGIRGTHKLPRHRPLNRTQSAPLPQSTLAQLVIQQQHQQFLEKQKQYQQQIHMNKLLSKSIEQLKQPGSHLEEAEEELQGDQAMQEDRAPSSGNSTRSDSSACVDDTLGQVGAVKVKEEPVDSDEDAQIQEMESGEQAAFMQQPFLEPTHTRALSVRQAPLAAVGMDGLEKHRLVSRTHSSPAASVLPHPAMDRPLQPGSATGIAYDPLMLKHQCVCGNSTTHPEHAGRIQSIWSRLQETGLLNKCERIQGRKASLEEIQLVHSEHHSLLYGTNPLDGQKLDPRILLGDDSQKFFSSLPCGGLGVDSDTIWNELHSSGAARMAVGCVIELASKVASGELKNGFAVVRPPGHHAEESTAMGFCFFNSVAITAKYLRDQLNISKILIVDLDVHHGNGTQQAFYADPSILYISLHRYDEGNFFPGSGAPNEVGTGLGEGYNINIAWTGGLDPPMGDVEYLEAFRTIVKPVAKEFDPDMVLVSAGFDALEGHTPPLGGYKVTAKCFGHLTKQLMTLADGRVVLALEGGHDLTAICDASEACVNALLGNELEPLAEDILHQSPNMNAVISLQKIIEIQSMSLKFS
Sequence of Histone deacetylase 2 (Q92769 whole entry): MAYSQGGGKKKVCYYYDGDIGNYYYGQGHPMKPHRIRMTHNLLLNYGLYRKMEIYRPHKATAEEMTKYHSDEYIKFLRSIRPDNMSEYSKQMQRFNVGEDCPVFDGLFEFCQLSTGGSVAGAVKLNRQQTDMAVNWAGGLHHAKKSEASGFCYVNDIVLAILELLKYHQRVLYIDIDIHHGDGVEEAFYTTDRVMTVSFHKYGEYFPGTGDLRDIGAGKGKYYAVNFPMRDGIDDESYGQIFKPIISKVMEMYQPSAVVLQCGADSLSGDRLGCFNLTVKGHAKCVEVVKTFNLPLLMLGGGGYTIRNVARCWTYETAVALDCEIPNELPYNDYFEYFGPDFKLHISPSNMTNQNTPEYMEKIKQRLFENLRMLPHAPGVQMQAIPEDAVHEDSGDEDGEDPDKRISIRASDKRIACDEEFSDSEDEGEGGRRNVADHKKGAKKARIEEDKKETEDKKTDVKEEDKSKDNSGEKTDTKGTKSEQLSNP
Sequence of Histone deacetylase 3 (O15379 whole entry): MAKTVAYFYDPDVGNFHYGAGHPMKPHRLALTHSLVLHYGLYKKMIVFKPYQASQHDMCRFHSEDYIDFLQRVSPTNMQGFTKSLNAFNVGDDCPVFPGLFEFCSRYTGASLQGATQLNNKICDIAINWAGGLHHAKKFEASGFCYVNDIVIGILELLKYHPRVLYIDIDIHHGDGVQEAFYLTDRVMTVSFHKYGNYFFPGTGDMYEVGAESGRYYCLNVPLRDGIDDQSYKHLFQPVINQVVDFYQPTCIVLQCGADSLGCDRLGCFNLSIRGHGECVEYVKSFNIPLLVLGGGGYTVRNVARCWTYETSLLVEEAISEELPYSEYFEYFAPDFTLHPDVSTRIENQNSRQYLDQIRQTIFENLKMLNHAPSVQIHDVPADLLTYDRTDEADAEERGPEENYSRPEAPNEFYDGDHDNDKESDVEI
Sequence of Histone deacetylase 1 (Q13547 whole entry): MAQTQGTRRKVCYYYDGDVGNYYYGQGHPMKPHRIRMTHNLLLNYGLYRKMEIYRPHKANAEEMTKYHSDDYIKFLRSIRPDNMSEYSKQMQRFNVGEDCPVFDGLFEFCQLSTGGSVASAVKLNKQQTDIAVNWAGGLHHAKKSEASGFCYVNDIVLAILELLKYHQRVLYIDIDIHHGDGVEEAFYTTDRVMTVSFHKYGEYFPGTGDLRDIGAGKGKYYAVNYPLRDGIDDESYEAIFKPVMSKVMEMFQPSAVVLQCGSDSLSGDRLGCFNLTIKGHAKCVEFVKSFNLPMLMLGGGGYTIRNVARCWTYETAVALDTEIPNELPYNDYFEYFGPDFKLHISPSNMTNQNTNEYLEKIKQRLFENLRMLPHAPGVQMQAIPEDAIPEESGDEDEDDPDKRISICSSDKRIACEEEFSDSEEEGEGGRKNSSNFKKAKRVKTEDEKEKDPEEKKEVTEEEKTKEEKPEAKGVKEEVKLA
Sequence of Histone deacetylase 5 (Q9UQL6 whole entry): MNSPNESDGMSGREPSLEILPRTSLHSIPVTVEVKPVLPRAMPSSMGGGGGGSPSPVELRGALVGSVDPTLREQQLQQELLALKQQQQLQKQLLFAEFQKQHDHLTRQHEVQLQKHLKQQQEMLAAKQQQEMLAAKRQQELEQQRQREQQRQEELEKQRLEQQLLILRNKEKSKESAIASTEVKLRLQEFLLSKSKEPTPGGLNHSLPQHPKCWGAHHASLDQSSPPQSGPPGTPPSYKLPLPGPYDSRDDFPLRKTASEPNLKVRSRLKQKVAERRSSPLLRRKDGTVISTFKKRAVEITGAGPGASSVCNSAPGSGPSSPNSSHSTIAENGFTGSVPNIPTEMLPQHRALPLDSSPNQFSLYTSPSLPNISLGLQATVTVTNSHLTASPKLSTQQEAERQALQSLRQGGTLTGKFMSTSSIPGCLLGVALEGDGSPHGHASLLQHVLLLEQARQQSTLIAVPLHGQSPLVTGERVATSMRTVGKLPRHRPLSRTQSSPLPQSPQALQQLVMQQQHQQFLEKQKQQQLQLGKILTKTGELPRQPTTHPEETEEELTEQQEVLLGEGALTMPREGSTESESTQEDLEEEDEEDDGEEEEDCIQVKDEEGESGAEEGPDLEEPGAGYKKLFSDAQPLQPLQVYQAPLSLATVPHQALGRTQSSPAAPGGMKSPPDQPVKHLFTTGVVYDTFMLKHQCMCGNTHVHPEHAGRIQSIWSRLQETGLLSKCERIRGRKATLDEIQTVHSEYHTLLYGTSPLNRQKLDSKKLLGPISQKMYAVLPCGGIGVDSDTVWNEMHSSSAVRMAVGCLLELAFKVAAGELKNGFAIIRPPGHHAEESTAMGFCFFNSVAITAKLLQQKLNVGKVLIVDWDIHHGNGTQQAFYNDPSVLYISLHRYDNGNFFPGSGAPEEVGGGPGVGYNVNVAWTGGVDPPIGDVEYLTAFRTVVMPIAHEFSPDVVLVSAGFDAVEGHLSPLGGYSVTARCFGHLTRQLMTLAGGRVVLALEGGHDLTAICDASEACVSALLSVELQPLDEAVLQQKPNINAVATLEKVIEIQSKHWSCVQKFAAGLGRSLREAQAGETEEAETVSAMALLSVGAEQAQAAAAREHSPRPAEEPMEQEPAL

Broadly, the IC50 is the concentration at which inhibition is half-maximal. Low readings indicate greater potency in that assay, high ones weaker potency in that assay. Turning to `CN(O)C(=O)CCCCCC(c1cn(C)c2ccccc12)c1cn(C)c2ccccc12`, the half-inhibitory concentration (IC50) with HCT-116 and in the assay with NCI-H460 was greater than 20000 nM each time.
Turning to `Cc1[nH]c2ccccc2c1C(CCCCCC(=O)NO)c1c(C)[nH]c2ccccc12`, the figures for the IC50 in the assay with HCT-116 and with NCI-H460 were 3200 nM and 4300 nM, respectively.
Turning to `O=C(CCCCCC(c1cc2ccccc2[nH]1)c1c[nH]c2ccccc12)NO` (stereo not drawn), the IC50 in the assay with HCT-116 stood at 840 nM; in the assay with NCI-H460, 820 nM.
Take `Nc1ccccc1NC(=O)CCCCCC(c1c[nH]c2ccccc12)c1c[nH]c2ccccc12`: the IC50 is 16500 nM with HCT-116; 50000 nM against Histone deacetylase 9; 1100 nM at Histone deacetylase 2; greater than 20000 nM with NCI-H460; 73000 nM in assay [1]; 28000 nM against Histone deacetylase 5. Also, the half-maximal inhibitory concentration (IC50) turned out to be 21000 nM against Histone deacetylase 1; 150000 nM against Histone deacetylase 4; 74000 nM against Histone deacetylase 8; 260 nM against Histone deacetylase 3; 5800 nM on Histone deacetylase 11.
For the molecule `O=C(CCCCC(c1c[nH]c2ccccc12)c1c[nH]c2ccccc12)NO`, the values for the half-maximal inhibitory concentration (IC50) with HCT-116 and with NCI-H460 were 5800 nM and 5200 nM, respectively.
The like results for `O=C(CCCCCCC(c1c[nH]c2ccccc12)c1c[nH]c2ccccc12)NO` were, in that order, 3500 nM and 2700 nM.
Consider `O=C(CCC(c1c[nH]c2ccccc12)c1c[nH]c2ccccc12)NO`, for which the IC50 in the assay with HCT-116 and in the assay on NCI-H460 was greater than 20000 nM in each case.
Turning to `O=C(CCCCCC(c1c[nH]c2ccc([N+](=O)[O-])cc12)c1c[nH]c2ccc([N+](=O)[O-])cc12)NO`, the IC50 with HCT-116 is 1200 nM; against Histone deacetylase 9, 150 nM; against Histone deacetylase 2, 590 nM; in [2], 20 nM; with NCI-H460, 3200 nM; in assay [1], 250 nM. Further, the IC50 was found to be 140 nM at Histone deacetylase 5; 140 nM at Histone deacetylase 1; 220 nM on Histone deacetylase 4; 600 nM on Histone deacetylase 8; 18 nM against Histone deacetylase 3.
For the molecule `COc1cccc2c(C(CCCCCC(=O)NO)c3c[nH]c4c(OC)cccc34)c[nH]c12`, the half-inhibitory concentration (IC50) in the assay with HCT-116 came out at 410 nM; against Histone deacetylase 9, 340 nM; against Histone deacetylase 2, 440 nM; in assay [2], 2.6 nM; in the assay with NCI-H460, 550 nM; in [1], 240 nM. In addition, the IC50 came to 311 nM against Histone deacetylase 5; 83 nM against Histone deacetylase 1; 220 nM on Histone deacetylase 4; 180 nM at Histone deacetylase 8; 23 nM on Histone deacetylase 3.
On to `O=C(CCCC(c1c[nH]c2ccccc12)c1c[nH]c2ccccc12)NO`, for which the IC50 in the assay with HCT-116 and in the assay with NCI-H460 was greater than 20000 nM each time.
Regarding `Cc1[nH]c2ccccc2c1C(c1ccc(/C=C/C(=O)NO)cc1)c1c(C)[nH]c2ccccc12`, the IC50 with HCT-116 and in the assay with NCI-H460 was greater than 20000 nM in each case.
As for `O=C(CCCCCc1c[nH]c2ccccc12)NO`, the values for the IC50 in the assay with HCT-116 and with NCI-H460 were 15000 nM and 22000 nM, respectively.
For the molecule `Cn1cc(C(CCCCCC(=O)NO)c2cn(C)c3ccccc23)c2ccccc21`, the IC50 in the assay on HCT-116 is 6600 nM; with NCI-H460, 8800 nM.
Regarding `O=C(CCCCCC(c1c[nH]c2cccc(F)c12)c1c[nH]c2cccc(F)c12)NO`, the IC50 in the assay on HCT-116 was 400 nM; in the assay on NCI-H460, 700 nM.
Take `Cc1ccc2[nH]cc(C(CCCCCC(=O)NO)c3c[nH]c4ccc(C)cc34)c2c1`: the concentration for half-maximal inhibition (IC50) in the assay on HCT-116 turned out to be 270 nM; with NCI-H460, 510 nM.
As to `O=C(CCCCCC(c1c[nH]c2ccccc12)c1c[nH]c2ccccc12)NO`, the 50% inhibitory concentration (IC50) was found to be 600 nM in the assay on HCT-116; 640 nM on Histone deacetylase 9; 2000 nM on Histone deacetylase 2; 6 nM in assay [2]; 1200 nM in the assay with NCI-H460; 870 nM in [1]. In addition, the half-inhibitory concentration (IC50) on Histone deacetylase 5 is 590 nM; against Histone deacetylase 1, 730 nM; at Histone deacetylase 4, 1300 nM; at Histone deacetylase 8, 240 nM; at Histone deacetylase 3 it was 350 nM; against Histone deacetylase 11 it was 430 nM.
As to `CN(O)C(=O)CCCCCC(c1c[nH]c2ccccc12)c1c[nH]c2ccccc12`, the IC50 with HCT-116 and with NCI-H460 was greater than 20000 nM throughout.
Turning to `CCc1cccc2c(C(CCCCCC(=O)NO)c3c[nH]c4c(CC)cccc34)c[nH]c12`, the IC50 with HCT-116 turned out to be 3500 nM; with NCI-H460 it was 4800 nM.
